High-throughput results: PubChem BioAssay, The Scripps Research Institute Molecular Screening Center
In the library only some 2.9% were active in any assay of this set; here they are far more common.
5HT1E antag – 5-HT1E (human) receptor antagonism; AID 571; P28566; inhibition, % at 6 µM; CHO 5-HT1E Ga15 NFAT-bla reporter, FRET, antagonist; 65,000 tested, 0.99% active;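 active = inhibition above a set limit, the mean inhibition across every tested compound plus 3 SD, cut at about 29% in these data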;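 note: signal is the 460 over 535 nm emission ratio of beta-lactamase substrate; 0% = agonist plus DMSO wells and 100% = wells without agonist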
Target sequence (P28566 whole entry, looked up): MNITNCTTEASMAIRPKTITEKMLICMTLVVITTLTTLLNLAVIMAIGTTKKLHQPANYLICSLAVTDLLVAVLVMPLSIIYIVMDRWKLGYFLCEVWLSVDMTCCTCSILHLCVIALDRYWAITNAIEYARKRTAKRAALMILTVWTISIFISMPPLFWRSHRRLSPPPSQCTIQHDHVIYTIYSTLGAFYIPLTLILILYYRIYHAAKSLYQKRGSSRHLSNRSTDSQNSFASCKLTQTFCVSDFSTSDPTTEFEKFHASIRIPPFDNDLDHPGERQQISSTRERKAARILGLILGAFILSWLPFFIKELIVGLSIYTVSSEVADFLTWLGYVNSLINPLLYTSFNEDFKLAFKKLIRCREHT
S1P3 ag – agonists of human S1P3 receptor; 60,000 tested, 0.1% active; S1P3 NFAT-BLA reporter cells, agonism, FRET ratio; relative to 1 µM S1P, basal subtracted; Q99500; activation, % at 4.5 µM;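 active = activation above the screen-wide mean plus 3 SD, cut at about 4.5% in these data, passing the limit was not always enough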
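Benchmarks: high control 1 µM S1P / System: stable CHO line with human S1P3, Gα16, NFAT-BLA reporter / Dosing: single compound concentration, 4.5 µM final / Timing: 4 h compound at 37 °C, 2 h substrate at RT / Measured by: FRET β-lactamase substrate fluorescence, excitation 405 nm, 460/535 nm emission ratio, background-subtracted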
5HT1a antag – 5-HT1a (human) receptor antagonism; P08908; CHO 5-HT1a Ga15 NFAT-bla reporter, antagonist mode; inhibition, % at 10 µM; 62,000 tested, 0.68% active;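 active = inhibition above the mean of all tested compounds plus 3 SD, cut at about 43% in these data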;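 note: receptor stimulated by 5-CT agonist at 100 nM near EC80; beta-lactamase reporter measured by ratiometric fluorescence of a cleavable substrate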
HTR1A agonist – agonists of human 5-HT1a serotonin receptor. P08908. CHO 5-HT1a Ga15 NFAT-bla reporter, FRET ratio; 0% basal, 100% maximal reference agonist. activation, % at 10 µM. 65,000 tested, 0.56% active;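 active = activation above the screen-wide mean activation plus 3 SD, cut at about 19% in these data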;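 note: 0% = DMSO wells and 100% = 5-CT at EC100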
HTR1E agonist – agonists of human 5-HT1E serotonin receptor | 65,000 tested, 0.69% active | CHO 5-HT1E Ga15 NFAT-bla reporter, FRET; 0% DMSO wells, 100% control agonist wells | activation, % at 6 µM | AID 574 | P28566;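 active = activation above a set limit, the screen-wide mean activation plus 3 SD, cut at about 8.5% in these data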;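 note: 100% = positive control agonist at 1 µM giving full maximal response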
S1P1 ag-PAM – agonists and agonism potentiators of human S1P1 receptor; P21453; S1P1 CRE-bla cells, forskolin, beta-lactamase FRET, potentiator mode; S1P1 agonist co-added at EC20, 2 nM; 100% = saturating reference agonist, 0% = basal; AID 449; 56,000 tested, 0.57% active; activation, % at 9.5 µM;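 active = activation above a cutoff set at the mean activation of all tested compounds plus 3 SD, cut at about 54% in these data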;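 note: forskolin at 4 µM as EC80 and the EC20 agonist is SEW2871; 100% = SEW2871 at its EC100 plus forskolin at EC80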
* = called active by the depositor; . = no result shown.

SMILES	5HT1E antag	S1P3 ag	5HT1a antag	HTR1A agonist	HTR1E agonist	S1P1 ag-PAM
CC(=O)NCC(=O)OCN1C(=O)c2ccccc2C1=O	2	-5	.	-4	-1	7
c1ccc(C(Cc2nc(-c3ccccn3)no2)c2ccccc2)cc1	-15	11*	-16	1	0	14
CCCOC(=O)c1ccc(Oc2cn[nH]c2-c2ccc(OC)cc2O)cc1	26	-1	46*	0	-1	36
Cc1oc(-c2ccc(Cl)cc2)nc1CN1CCCC(C(=O)NCc2ccccn2)C1 (stereo not given)	-2	0	2	1	1	5
COCCN(C(=O)c1csnn1)C(C(=O)NC(C)(C)C)c1cccc(OC)c1 (stereo not given)	4	-1	-7	0	1	-7
Fc1ccccc1COc1cccc(/C=N/n2cnnc2)c1	-4	0	0	-4	-2	15
OC1(c2cccc(C(F)(F)F)c2)CCN(c2ncnc3c2[nH]c2ccc(F)cc23)CC1	35*	-2	15	0	0	100*
COc1ccc(CCN2CC(C#N)=C3c4cc(OC)c(OC)cc4CCN3C2)cc1OC	38*	-1	11	2	2	-10
COCCNC(=O)c1c(N)n(CCC2=CCCCC2)c2nc3ccccc3nc12	-26	4	.	29*	8	-54
CCOC(=O)CS(=O)(=O)c1nc(-c2ccccc2)cc(C(F)(F)F)n1	108*	-1	105*	-7	5	2
c1ccc2c(c1)CCN2CCN1CCc2ccccc21	9	0	9	-1	-1	6
Cc1cc(C)c2cc(CN(CC3CCCO3)S(=O)(=O)c3ccc4c(c3)OCCO4)c(=O)[nH]c2c1 (stereo not given)	-7	0	-6	4	0	-15
COc1ccccc1-c1n[nH]c(=S)n1-c1ccccc1	-6	-1	5	-1	-1	-14
CCCC(=O)Nc1ccc(-c2nc3cc(C)c(C)cc3o2)cc1	-4	-1	-12	-3	1	82*
COc1ccc(C(=O)OCCNC(=O)c2c(Cl)nc3ccccn23)cc1	35*	0	4	5	1	-40
CCOC(=O)c1c(C)[nH]c(C(=O)OC/C(O)=C(\C#N)c2nc3ccccc3[nH]2)c1C	49*	1	6	0	3	-18
CCOC(=O)N1CCN(C(c2ccc(F)cc2)c2sc3nc(C)nn3c2O)CC1 (stereo not given)	7	-1	4	0	0	-3
CCOC(=O)Nc1nnc(-c2ccc(OC)c(OC)c2)s1	6	-1	5	0	0	-13
Cc1ccc(S(=O)(=O)N2c3ccc(S(N)(=O)=O)cc3CC2C)cc1 (stereo not given)	14	0	7	86*	-1	.
Cc1ccc(-c2cc(-c3ccc(Cl)cc3)c(C#N)c(N)n2)o1	-2	5.9*	-5	4	0	-216
Clc1ccc(OCCN2CCN(c3ncnc4sccc34)CC2)cc1	8	-2	17	0	0	115*
COc1cc(-c2nnc(SCc3cccnc3)n2C)cc(OC)c1O	3	-1	7	-2	0	-7
COc1ccc(S(=O)(=O)NC(CC(=O)NCCc2ccc(OC)c(OC)c2)c2ccco2)cc1 (stereo not given)	1	-1	-2	-4	0	-6
CN1C(=O)NC(NC(=O)c2ccco2)(C(F)(F)F)C1=O (stereo not given)	5	-2	.	3	0	-22
COC(=O)c1ccccc1NC1c2ccccc2C(=O)N1c1cccnc1 (stereo not given)	13	-1	12	56*	-1	-24
SMILES	5HT1E antag	S1P3 ag	5HT1a antag	HTR1A agonist	HTR1E agonist	S1P1 ag-PAM
COc1cc(OC)c(OC)cc1CNCCNC(=O)c1nonc1N	0	-1	16	-4	1	-10
COC(=O)c1ccc(-n2nnnc2SCC(=O)Nc2cc(OC)ccc2OC)cc1	-3	0	9	-4	0	12
CC(C)Nc1nc2n(c(=O)n1)CCN2C(C)C	0	-1	-3	1	0	.
COc1cc(C2C3CN(C)CC=C3C(C#N)=C(N)C2(C#N)C#N)ccc1OC(C)C (stereo not given)	-4	.	3	1	2	.
CCCOc1ccc(N2C(=O)CC(N3CCC(c4nncn4CC)CC3)C2=O)cc1 (stereo not given)	-8	-1	2	-1	0	-32
CCn1c(CN2CCN(C(=O)c3ccco3)CC2)nc2c1c(=O)n(C)c(=O)n2C	-2	-1	-6	-4	1	-16
COc1cc(OC)c(OC)cc1CN1CCN(c2ccccc2OC)CC1	19	-1	46*	-1	23*	.
O=C1c2[nH]nc(-c3ccccc3O)c2C(c2ccc(F)cc2)N1Cc1ccco1 (stereo not given)	-4	-2	53*	5	0	18
O=c1nc(-c2ccccc2)c2ccccc2[nH]1	-7	-1	-2	-1	0	-6
CCCC(=O)Nc1ccc(N2CCN(C(=O)c3cccs3)CC2)cc1	-3	-1	7	-1	-2	22
N#CC1=C(N)N(c2ccccc2)C(c2ccco2)C1(C#N)C#N (stereo not given)	27	-1	22	42*	-2	7
Cc1cc(NCCN2CCOCC2)n2nc(C)c(-c3ccc(Cl)cc3)c2n1	32*	-1	-2	3	1	-10
C=CCn1c(=O)c2ccccc2n2c(SCC(=O)c3ccccc3)nnc12	2	0	-11	-1	1	-9
Fc1ccc2[nH]c3c(N4CCN(c5ccccc5)CC4)ncnc3c2c1	23	-6	.	4	1	106*
O=C(Nc1ccccc1C(F)(F)F)c1cc(S(=O)(=O)N2CCOCC2)ccc1F	10	.	-1	-1	1	.
O=C(CSc1ccc2nnc(-c3ccccn3)n2n1)NCc1ccco1	-7	0	6	-2	0	-4
CCOC(=O)C1CCN(CC(=O)Nc2c(C(=O)OC)[nH]c3ccc(Cl)cc23)CC1	29*	-1	11	1	0	16
O=C1C=C(N2CCN(C3=CC(=O)CCC3)CC2)CCC1	-5	-4	.	4	-2	11
CC1(C)Cc2c(C#N)c(NCc3ccco3)nc(-c3ccco3)c2CO1	-3	2	.	54*	11*	-57
CCn1cc(C(=O)OCC(=O)Nc2ccc(S(=O)(=O)N3CCCC3)cc2)c(=O)c2ccc(C)nc21	0	0	-18	4	0	-23
COc1ccc(CNc2oc(COc3ccccc3)nc2C#N)cc1	15	.	29	-1	0	.
CC(C)OC(=O)CSc1nnc(-c2cccnc2)n1N	29*	0	10	0	-1	8
COc1ccc(N2CCN(S(=O)(=O)c3cccs3)CC2)cc1	2	0	-3	26*	0	.
NS(=O)(=O)c1ccc(NC(=O)c2ccccc2C(=O)N2CCCCC2)cc1	-4	0	-5	-1	-1	-5
